Source: ChEMBL document CHEMBL3259717, “Synthetic calanolides with bactericidal activity against replicating and nonreplicating Mycobacterium tuberculosis” (J Med Chem, 2014)
Converted amounts (≈) assume the structure as drawn. The source made the active and inactive calls. No cut-off for these calls is given here.

How the values were obtained:
[1] = system: Mycobacterium tuberculosis; assay: Antibacterial activity against replicating form of wild type Mycobacterium tuberculosis H37Rv assessed as growth inhibition after 7 days by high-throughput screening assay; assay type: functional; conditions: 168 h
Procedure, shortened: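 Wild-type H37Rv in 7H9 with glycerol, tyloxapol, ADN, in 96-well plates. Set up as the 384-well screen: OD580 0.01 start, compound in DMSO, 7 days at 37 °C, 20% O2, 5% CO2. OD580 read; MIC90 = 90% growth inhibition vs DMSO control.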

[2] = system: Mycobacterium tuberculosis; assay: Antibacterial activity against non-replicating form of wild type Mycobacterium tuberculosis H37Rv assessed as growth inhibition after 3 days by high-throughput screening assay; assay type: functional; conditions: 72 h
[3] = Selectivity index, ratio of LD50 for human HepG2 cells to MIC90 for replicating form of Mycobacterium tuberculosis H37Rv; assay type: toxicity, cell-based; conditions: read-out: Selectivity Index
Procedure, shortened: (§1)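 HepG2 in DMEM with 10% FBS, pyruvate, glutamine, HEPES and nonessential amino acids, seeded 3000 cells/well in 384-well plates. Compound for 2 days at 1% final DMSO. ATP read by CellTiter-Glo luminescence. LD50 = 50% drop in ATP signal vs DMSO. SI = LD50/MIC90 against replicating Mtb.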

[4] = Cytotoxicity against human HepG2 cells assessed as decrease in ATP signal after 2 days by CellTiter-Glo assay; assay type: cell-based; conditions: read-out: LD50; procedure, shortened: as §1
[5] = system: Mycobacterium tuberculosis; assay: Antibacterial activity against replicating form of Mycobacterium tuberculosis MC2 6220 assessed as growth inhibition after 7 days by high-throughput screening assay; assay type: functional; conditions: MC2 6220, 168 h
Procedure, shortened: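 Attenuated Mtb mc26220 ΔpanCDΔlysA in 7H9 with glycerol, tyloxapol, OADC, casein amino acids, 240 μg/mL L-lysine, 24 μg/mL pantothenate. Mid-log cells diluted to OD580 0.01 in 384-well plates, compound in DMSO, 7 days at 37 °C, 20% O2, 5% CO2. OD580 read; MIC90 = 90% growth inhibition vs DMSO.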

[6] = system: Mycobacterium tuberculosis; assay: Antibacterial activity against non-replicating form of Mycobacterium tuberculosis MC2 6220 assessed as growth inhibition after 7 days by high-throughput screening assay; assay type: functional; conditions: MC2 6220, 168 h
Procedure, shortened: (§2)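 Log-phase mc26220 washed in PBS/tyloxapol, resuspended in Sauton's-based NR medium (butyrate, 0.5 mM NaNO2, pH 5.0) at OD580 0.1. Compound exposure 3 days at 37 °C, 1% O2, 5% CO2. Then R medium added (5-fold dilution), 7 days outgrowth at 20% O2. OD580 read; MIC90 = 90% inhibition vs DMSO.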

[7] = system: Mycobacterium tuberculosis; assay: Antibacterial activity against non-replicating form of Mycobacterium tuberculosis MC2 6220 assessed as growth inhibition after 3 days by high-throughput screening assay; assay type: functional; conditions: MC2 6220, 72 h; procedure, shortened: as §2
[8] = Cytotoxicity against African green monkey Vero cells; assay type: cell-based; conditions: chlorocebus sabaeus, read-out: LD50 (the source's name)
[9] = system: Mycobacterium tuberculosis; assay: Antimycobacterial activity against replicating form of Mycobacterium tuberculosis infected in African green monkey Vero cells assessed as growth inhibition; assay type: functional
[10] = Selectivity index, ratio of LD50 for African green monkey Vero cells to MIC for replicating form of Mycobacterium tuberculosis infected in African green monkey Vero cells; assay type: toxicity, cell-based; conditions: read-out: Selectivity Index
[11] = system: Mycobacterium tuberculosis; assay: Bactericidal activity against wild type Mycobacterium tuberculosis H37Rv infected in IFN-gamma-stimulated primary human monocyte-derived macrophages assessed as reduction of log10CFU at 30 times MIC incubated for 7 days followed by compound washout measured after 3 weeks; assay type: functional
Procedure, shortened: (§3)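 Monocytes from healthy donors isolated by CD14 selection. Differentiated 2 weeks in 40% human plasma with 0.5 ng/mL GM-CSF and TNF-alpha, 10% O2. Then 5 ng/mL IFN-gamma overnight, infected with wild-type Mtb at MOI 0.1. Compound added at 24 h, 1% DMSO final, 7 days. Viability inspected visually; lysed in 0.55% Triton-X and plated on 7H11/OADC for CFU.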

[12] = system: Mycobacterium tuberculosis; assay: Bactericidal activity against wild type Mycobacterium tuberculosis H37Rv infected in IFN-gamma-stimulated primary human monocyte-derived macrophages assessed as reduction of log10CFU incubated for 7 days followed by compound washout measured after 3 weeks; assay type: functional; procedure, shortened: as §3
[13] = Genotoxicity in mouse lymphoma cells; assay type: toxicity, cell-based
[14] = Selectivity index, ratio of LD50 for human HepG2 cells to MIC90 for replicating form of Mycobacterium tuberculosis mc'2 6220; assay type: toxicity, cell-based; conditions: read-out: Selectivity Index; procedure, shortened: as §1
Escherichia coli = assay: Bactericidal activity against Escherichia coli at <= 25 ug/mL after 6 to 18 hrs; assay type: functional, organism-based
Procedure, shortened: (§4)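 Log-phase cultures in their own media (M. smegmatis 7H9/glycerol/tyloxapol; E. coli, P. aeruginosa LB; S. aureus Mueller-Hinton; C. albicans YM) diluted to OD 0.01 in 96-well plates. Compound or DMSO added. Incubated 8−48 h with shaking at 37 °C (Candida at 30 °C). OD600 read.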

Candida albicans = assay: Fungicidal activity against Candida albicans at <= 25 ug/mL after 6 to 18 hrs; assay type: functional, organism-based; procedure, shortened: as §4
[15] = system: Mycolicibacterium smegmatis; assay: Antibacterial activity against Mycobacterium smegmatis assessed as growth inhibition at 10 ug/mL after 24 to 48 hrs relative to control; assay type: functional; conditions: read-out: GI; procedure, shortened: as §4
[16] = system: Mycobacterium tuberculosis; assay: Bactericidal activity against non-replicating form of wild type Mycobacterium tuberculosis H37Rv assessed as reduction of log10CFU at 0.6 ug/mL after 7 to 8 days; assay type: functional
Procedure, shortened: (§5)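 Wild-type Mtb single-cell suspension at OD 0.01 (R) or 0.1 (NR, in NR medium, 1% O2) in 96-well plates with compound for 7 days. Serial dilution in 7H9-ADN, plated on 7H11 agar with glycerol and OADC for CFU.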

[17] = system: Mycobacterium tuberculosis; assay: Bactericidal activity against replicating form of wild type Mycobacterium tuberculosis H37Rv assessed as reduction of log10CFU at 0.6 ug/mL after 7 to 8 days; assay type: functional; procedure, shortened: as §5
Staphylococcus aureus = assay: Bactericidal activity against Staphylococcus aureus ATCC 29213 at <= 25 ug/mL after 6 to 18 hrs; assay type: functional, organism-based; procedure, shortened: as §4
Pseudomonas aeruginosa = assay: Bactericidal activity against Pseudomonas aeruginosa PAO1 at <= 25 ug/mL after 6 to 18 hrs; assay type: functional, organism-based; procedure, shortened: as §4
[18] = system: Mycobacterium tuberculosis; assay: Bactericidal activity against wild type Mycobacterium tuberculosis H37Rv infected in IFN-gamma-stimulated primary human monocyte-derived macrophages assessed as reduction of log10CFU at 1 ug/mL incubated for 7 days followed by compound washout measured after 3 weeks; assay type: functional; procedure, shortened: as §3

| Structure (SMILES) | MIC90 [1] [µg/mL] | MIC90 [2] [µg/mL] | selectivity ratio [3] | CC50 at 48 h [4] [µg/mL] | MIC90 [5] [µg/mL] | MIC90 [7] [µg/mL] | selectivity ratio [14] | other results |
| --- | --- | --- | --- | --- | --- | --- | --- | --- |
| CCc1c(F)c(=O)oc2c1c1c(c3oc([N+](=O)[O-])cc32)C=CC(C)(C)O1 | 0.6 (≈ 1.67 µM) | 1 (≈ 2.78 µM) | > 40 | > 25 |  |  |  |  |
| CCCc1cc(=O)oc2cc(OCCN3CCCCC3)c3c(c12)OC(C)(C)C=C3 |  |  |  | > 20 | > 20 | > 20 |  | MIC90 [6]: 7 µg/mL (≈ 17.6 µM) |
| CCCc1cc(=O)oc2c3c(c4c(c12)OC(C)(C)C=C4)O[C@H](C)[C@@H](C)[C@@H]3O [CALANOLIDE A] |  |  |  |  |  |  |  | CC50 [8]: 7.6 µg/mL (≈ 20.5 µM); MIC [9]: 3.1 µg/mL (≈ 8.37 µM); selectivity ratio [10]: 2.4 |
| CCCc1cc(=O)oc2c3c(cc(OCCN4CCOCC4)c12)O[C@H]([N+](=O)[O-])[C@H]3O | 0.08 (≈ 0.19 µM) | 0.08 (≈ 0.19 µM) | 20 | 2 (≈ 4.76 µM) |  |  |  |  |
| CO[C@H]1/C=C/O[C@@]2(C)Oc3c(C)c(O)c4c(O)c(c(/C=N/N5CCN(C)CC5)c(O)c4c3C2=O)NC(=O)/C(C)=C\C=C\[C@H](C)[C@H](O)[C@@H](C)[C@@H](O)[C@@H](C)[C@H](OC(C)=O)[C@@H]1C [RIFAMPIN] |  |  |  |  |  |  |  | log10cfu [11]: 1 |
| CCCc1cc(=O)oc2c1c(OCc1ccc(F)cc1)cc1oc([N+](=O)[O-])cc12 | 0.6 (≈ 1.51 µM) | 3 (≈ 7.55 µM) | > 160 | > 100 |  |  |  | log10cfu [12]: 1; Activity [13]: Non-toxic |
| CN1CCN(Cc2cc(=O)oc3c2c2c(c4oc([N+](=O)[O-])cc43)C=CC(C)(C)O2)CC1 | 0.08 (≈ 0.188 µM) | 0.3 (≈ 0.705 µM) | 31 | 3 (≈ 7.05 µM) |  |  |  |  |
| Cc1cc(=O)oc2c1c1c(c3oc([N+](=O)[O-])cc32)C=CC(C)(C)O1 | 0.08 (≈ 0.244 µM) | 0.2 (≈ 0.611 µM) | 16 | 1 (≈ 3.06 µM) |  |  |  |  |
| CCCc1cc(=O)oc2cc(OCC=C(C)C)c3c(c12)OC(C)(C)C=C3 |  |  |  | > 18 | > 18 | > 18 |  | MIC90 [6]: 2 µg/mL (≈ 5.64 µM) |
| CC1(C)CCc2c3c(c4oc(=O)c5c(c4c2O1)CCCC5)[C@H](O)[C@@H]([N+](=O)[O-])O3 |  |  |  | 25 (≈ 64.5 µM) | 0.4 (≈ 1.03 µM) | 0.8 (≈ 2.07 µM) | 64 |  |
| CCCc1cc(=O)oc2cc(N(C)C)c3c(c12)OC(C)(C)C=C3 |  |  |  | > 16 | > 16 | > 16 |  | MIC90 [6]: 2 µg/mL (≈ 6.38 µM) |
| CCCc1cc(=O)oc2c3c(c4c(c12)OC(C)(C)C=C4)O[C@H]([N+](=O)[O-])[C@H]3O (relative stereo) |  |  |  | 3 (≈ 8.04 µM) | < 0.2 | < 0.2 | > 11 |  |
| CCCc1cc(=O)oc2c1c(OCCN1CCOCC1)cc1oc([N+](=O)[O-])cc12 | 0.08 (≈ 0.199 µM) | 0.2 (≈ 0.497 µM) | 125 | 10 (≈ 24.9 µM) |  |  |  | log10cfu [12]: 1; Activity [13]: Non-toxic |
| Cc1c(F)c(=O)oc2c1c1c(c3oc([N+](=O)[O-])cc32)CCC(C)(C)O1 |  |  |  | > 50 | 0.8 (≈ 2.3 µM) | 2 (≈ 5.76 µM) | > 64 |  |
| CCCc1cc(=O)oc2c3c(cc(OCCN4CCOCC4)c12)O[C@@H]([N+](=O)[O-])[C@@H]3O | 0.08 (≈ 0.19 µM) | 0.08 (≈ 0.19 µM) | 10 | 0.8 (≈ 1.9 µM) |  |  |  |  |
| CCCc1cc(=O)oc2c1c(OCCN1CCOCC1)cc1oc([N+](=O)[O-])c(COC(C)=O)c12 |  |  |  | < 0.3 | 1 (≈ 2.11 µM) | 3 (≈ 6.32 µM) | < 0.3 |  |
| CCCc1cc(=O)oc2c1c1c(c3oc([N+](=O)[O-])cc32)CCC(C)(C)O1 | 0.6 (≈ 1.68 µM) | 1 (≈ 2.8 µM) | > 80 | > 50 |  |  |  | log10cfu [12]: 2; Activity (Escherichia coli): inactive; Activity (Candida albicans): inactive; inhibition of growth at 10 µg/mL [15]: 20%; log10cfu [16]: 2.1; log10cfu [17]: 2.6; Activity (Staphylococcus aureus): inactive; Activity (Pseudomonas aeruginosa): inactive |
| CCCc1cc(=O)oc2c3c(cc(OCCN4CCOCC4)c12)O[C@H]([N+](=O)[O-])[C@H]3C(C)C (racemic) |  |  |  | > 22 | 22 (≈ 49.3 µM) | > 22 | > 1 |  |
| CCCc1cc(=O)oc2c1c1c(c3oc([N+](=O)[O-])cc32)C=CC(C)(C)O1 | 0.3 (≈ 0.844 µM) | 0.6 (≈ 1.69 µM) | 8 | 3 (≈ 8.44 µM) |  |  |  | log10cfu [16]: 2.6; log10cfu [17]: 3.1; log10cfu [18]: 1.8 |
| CC1(C)CCc2c3c(c4oc(=O)c5c(c4c2O1)CCC5)[C@H](O)[C@@H]([N+](=O)[O-])O3 |  |  |  | 25 (≈ 67 µM) | 0.2 (≈ 0.536 µM) | 0.4 (≈ 1.07 µM) | 128 |  |
| CCCc1cc(=O)oc2c1c(OC)cc1oc([N+](=O)[O-])cc12 |  |  |  | 0.3 (≈ 0.989 µM) | < 0.2 | < 0.2 | > 2 |  |
